Data: ChEMBL document CHEMBL3286393 (J Med Chem, 2014)
Each block holds one molecule with its values, some of them ahead of it. Active and inactive are the calls of the source. The calls are words filed in the database; no cut-off is given here.

Legend:
[1] = test system: Radical scavenging activity; assay: Antioxidant activity assessed as DPPH free radical scavenging activity at 10 uM after 30 mins […] by spectrophotometric analysis; assay type: functional
[2] = Aqueous stability of the compound in at 2 uM in 10 mM aqueous ammonium bicarbonate at pH 7.9 assessed as formation of trans-6-(4'-hydroxy-3'-methoxyphenyl)-2,4-dioxo-5-hexenal measured as residual amount of compound by reversed phase liquid chromatography-coupled mass spectrometry; assay type: physicochemical; conditions: buffer, pH 7.9, 2 µM
Procedure, shortened: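 Compounds at 2 μM in 10 mM aqueous ammonium bicarbonate pH 7.9, incubated 30 min at 37 °C. Analysed by UPLC-MS on a C18 column, gradient acetonitrile/water with 0.07% formic acid, at 0.7 mL/min. Residual amount given as % of control; three to four independent experiments.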

[3] = target: T1, Polyunsaturated fatty acid lipoxygenase ALOX12 (Homo sapiens) (UniProt P18054); assay: Inhibition of 12-LO in human neutrophils assessed as residual activity relative to control; conditions: values are per cent of control
T1 sequence (whole entry): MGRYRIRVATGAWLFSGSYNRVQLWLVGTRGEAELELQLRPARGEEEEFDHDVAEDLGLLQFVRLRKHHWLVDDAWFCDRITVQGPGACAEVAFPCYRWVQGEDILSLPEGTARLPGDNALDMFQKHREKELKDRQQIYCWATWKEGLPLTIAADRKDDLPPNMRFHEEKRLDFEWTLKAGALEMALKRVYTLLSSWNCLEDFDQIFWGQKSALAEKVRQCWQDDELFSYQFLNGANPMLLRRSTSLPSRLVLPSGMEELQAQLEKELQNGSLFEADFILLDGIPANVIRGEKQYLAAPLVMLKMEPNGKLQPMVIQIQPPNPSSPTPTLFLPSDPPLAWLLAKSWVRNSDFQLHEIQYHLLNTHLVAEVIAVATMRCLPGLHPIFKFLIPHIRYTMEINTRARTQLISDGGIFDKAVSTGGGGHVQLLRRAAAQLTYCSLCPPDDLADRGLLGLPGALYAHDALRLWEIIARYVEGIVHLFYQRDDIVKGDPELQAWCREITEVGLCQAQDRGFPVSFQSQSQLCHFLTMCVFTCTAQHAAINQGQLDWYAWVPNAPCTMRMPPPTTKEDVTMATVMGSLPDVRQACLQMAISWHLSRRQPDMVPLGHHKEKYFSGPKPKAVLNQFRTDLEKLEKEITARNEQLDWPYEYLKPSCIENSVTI

[4] = target: T2, Prostaglandin G/H synthase 1 (Ovis aries) (UniProt P05979); assay: Inhibition of purified ovine COX-1 assessed as residual activity by measuring formation of 12-HHT from arachidonic acid preincubated at 10 uM for 5 mins before substrate addition measured after 5 mins by HPLC analysis relative to control
T2 sequence (whole entry): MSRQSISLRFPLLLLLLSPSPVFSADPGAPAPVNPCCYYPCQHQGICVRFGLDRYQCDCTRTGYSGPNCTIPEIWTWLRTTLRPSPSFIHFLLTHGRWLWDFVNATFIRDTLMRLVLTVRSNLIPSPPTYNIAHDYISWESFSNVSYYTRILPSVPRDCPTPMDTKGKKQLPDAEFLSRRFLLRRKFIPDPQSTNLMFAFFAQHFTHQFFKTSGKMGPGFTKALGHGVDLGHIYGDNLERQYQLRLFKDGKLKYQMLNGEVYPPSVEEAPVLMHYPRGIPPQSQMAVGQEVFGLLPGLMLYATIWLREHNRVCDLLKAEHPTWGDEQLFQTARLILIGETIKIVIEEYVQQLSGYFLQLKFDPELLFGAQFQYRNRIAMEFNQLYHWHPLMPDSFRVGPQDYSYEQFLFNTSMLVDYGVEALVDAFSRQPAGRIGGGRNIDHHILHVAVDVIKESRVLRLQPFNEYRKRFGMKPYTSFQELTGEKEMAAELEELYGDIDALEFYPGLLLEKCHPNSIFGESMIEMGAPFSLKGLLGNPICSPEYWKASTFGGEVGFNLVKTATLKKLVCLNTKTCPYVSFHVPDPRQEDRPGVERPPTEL
Procedure, shortened: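 Purified ovine COX-1 (50 units) in 100 mM Tris pH 8 with 5 mM glutathione, 5 μM hemoglobin and 100 μM EDTA. Preincubated 5 min at 4 °C then 1 min at 37 °C. 5 μM arachidonic acid added; 12-HHT extracted after 5 min and measured by HPLC. Residual activity at 10 μM, three independent experiments.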

[5] = target: T3, Prostaglandin E synthase (Homo sapiens) (UniProt O14684); assay: Inhibition of mPGES1-mediated PGE2 production in microsomes of IL-1beta stimulated human A549 cells assessed as residual activity preincubated at 10 uM for 15 mins by RP-HPLC analysis relative to control; assay type: cell-based
T3 sequence (whole entry): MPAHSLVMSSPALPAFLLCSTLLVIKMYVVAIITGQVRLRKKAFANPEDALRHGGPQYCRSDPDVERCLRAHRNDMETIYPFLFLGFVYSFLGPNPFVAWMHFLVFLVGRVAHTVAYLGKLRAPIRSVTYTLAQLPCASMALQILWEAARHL
Procedure, shortened: (§1)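 mPGES-1 source: microsomes of A549 cells treated 48 h with IL-1β 2 ng/mL, at 25−50 μg protein/mL in 0.1 M potassium phosphate pH 7.4 with 2.5 mM glutathione. Compound preincubation 15 min at 4 °C; PGH2 (20 μM final) for 1 min; FeCl2/citric acid stop with 11β-PGE2 internal standard. PGE2 by RP-HPLC.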

[6] = target: T4, Polyunsaturated fatty acid 5-lipoxygenase (Homo sapiens, UniProt P09917); assay: Inhibition of 5-LO in human neutrophils using arachidonic acid as substrate preincubated for 15 mins measured after 10 mins by HPLC analysis
T4 sequence (P09917 whole entry): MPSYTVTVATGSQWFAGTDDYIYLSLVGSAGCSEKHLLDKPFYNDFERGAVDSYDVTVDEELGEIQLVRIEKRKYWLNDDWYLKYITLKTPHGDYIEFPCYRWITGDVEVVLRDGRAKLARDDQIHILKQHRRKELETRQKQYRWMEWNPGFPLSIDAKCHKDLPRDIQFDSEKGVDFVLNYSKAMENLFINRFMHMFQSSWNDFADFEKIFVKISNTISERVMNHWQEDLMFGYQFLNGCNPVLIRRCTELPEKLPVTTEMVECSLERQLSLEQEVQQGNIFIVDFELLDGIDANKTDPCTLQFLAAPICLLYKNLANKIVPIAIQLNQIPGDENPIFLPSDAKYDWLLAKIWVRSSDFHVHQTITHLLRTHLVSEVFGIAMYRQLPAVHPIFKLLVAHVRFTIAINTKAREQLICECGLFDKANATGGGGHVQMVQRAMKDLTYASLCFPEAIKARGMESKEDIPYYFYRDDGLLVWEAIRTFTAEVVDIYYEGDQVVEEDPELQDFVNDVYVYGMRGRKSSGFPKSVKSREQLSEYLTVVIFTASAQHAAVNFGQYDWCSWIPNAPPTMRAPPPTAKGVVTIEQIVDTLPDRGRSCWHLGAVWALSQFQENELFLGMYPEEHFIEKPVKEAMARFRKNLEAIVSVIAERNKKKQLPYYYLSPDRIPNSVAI
Procedure, shortened: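 Fresh human neutrophils, 1 × 10⁷/mL in PBS pH 7.4 with 1 mM CaCl2 and 1 mg/mL glucose, preincubated 15 min at 37 °C. LTB4, its all-trans isomers and 5-H(P)ETE by HPLC.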

[7] = target: T4, Polyunsaturated fatty acid 5-lipoxygenase; assay: Inhibition of human recombinant 5-LO expressed in Escherichia coli Bl21 (DE3) using arachidonic acid as substrate preincubated for 10 mins measured after 10 mins by RP-HPLC analysis
Procedure, shortened: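 5-LO expressed from pT3-5LO in E. coli BL21(DE3), semi-purified on ATP-agarose, diluted in PBS with 1 mM EDTA and 1 mM ATP. Preincubated with compound 10 min at 4 °C, then 30 s at 37 °C. Started with 2 mM CaCl2 plus 20 μM arachidonic acid; 10 min at 37 °C; ice-cold methanol stop. Three to four experiments.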

[8] = target: T5, Prostaglandin G/H synthase 1 (Homo sapiens, UniProt P23219); assay: Inhibition of COX1-mediated PGE2 production in human platelets assessed as residual activity by measuring formation of 12-HHT from arachidonic acid preincubated at 10 uM for 5 mins measured after 5 mins by RP-HPLC analysis relative to control
T5 sequence (P23219 whole entry): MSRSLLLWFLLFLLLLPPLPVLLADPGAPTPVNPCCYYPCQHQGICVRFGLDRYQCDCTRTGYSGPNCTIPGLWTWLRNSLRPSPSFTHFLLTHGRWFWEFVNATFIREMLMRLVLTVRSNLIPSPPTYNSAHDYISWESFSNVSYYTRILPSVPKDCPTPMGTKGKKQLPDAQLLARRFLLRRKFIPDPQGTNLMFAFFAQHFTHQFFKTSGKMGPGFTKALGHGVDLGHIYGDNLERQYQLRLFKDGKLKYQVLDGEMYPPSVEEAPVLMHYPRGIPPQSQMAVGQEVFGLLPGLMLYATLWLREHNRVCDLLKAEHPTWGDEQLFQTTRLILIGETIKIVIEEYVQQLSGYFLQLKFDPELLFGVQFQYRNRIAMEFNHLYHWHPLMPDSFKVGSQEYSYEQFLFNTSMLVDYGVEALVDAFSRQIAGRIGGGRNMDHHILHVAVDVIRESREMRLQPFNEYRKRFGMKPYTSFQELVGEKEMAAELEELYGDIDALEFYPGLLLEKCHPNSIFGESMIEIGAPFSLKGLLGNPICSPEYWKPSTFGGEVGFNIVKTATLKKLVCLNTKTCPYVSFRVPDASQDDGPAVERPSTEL
Procedure, shortened: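 Washed human platelets, 10⁸/mL in PBS pH 7.4 with 1 mM CaCl2: 5 min compound preincubation at room temperature, then 1 min at 37 °C. Arachidonic acid 5 μM added; 5 min at 37 °C. 12-HHT extracted and measured by RP-HPLC.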

[9] = target: T5, Prostaglandin G/H synthase 1; assay: Inhibition of COX1-mediated […] in human platelets assessed as residual activity by measuring formation of 12-HHT from arachidonic acid preincubated at 10 uM for 5 mins measured after 5 mins by RP-HPLC analysis relative to control; values are per cent of control
PBMC = assay: Cytotoxicity against human PBMCs assessed as cell viability after 24 hrs by MTT assay; assay type: cell-based
Procedure, shortened: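 Human PBMC (2 × 10⁵/well), 24 h exposure. MTT then 4 h at 37 °C in darkness. Formazan solubilized with 10% SDS in 20 mM HCl; absorbance 550 nm. Viability relative to untreated cells; IC50 derived.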

LNCaP = assay: Cytotoxicity against human LNCAP cells assessed as cell viability after 24 hrs by MTT assay; assay type: cell-based
Procedure, shortened: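 LNCaP seeded at 10⁴ cells/well and exposed 24 h. MTT added, then 4 h at 37 °C, 5% CO2, dark. Medium removed and formazan dissolved in DMSO; absorbance at 570 nm.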

[10] = target: T2, Prostaglandin G/H synthase 1 (Ovis aries); assay: Inhibition of purified ovine COX-1 assessed as residual activity by measuring formation of 12-HHT from arachidonic acid preincubated at 10 uM for 5 mins before substrate addition measured after 5 mins by HPLC analysis relative to control; values are per cent of control
Mus musculus [11] = assay: Antiinflammatory activity in zymosan-induced peritonitis CD1 mouse model assessed as suppression of neutrophil infiltration at 1 mg/kg, ip administered 30 mins before challenge measured 4 hrs post zymosan challenge relative to control; assay type: functional; conditions: route intraperitoneal
Procedure, shortened: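 Zymosan peritonitis in male CD-1 mice (n = 5−11): ip dose in 2% DMSO/saline 30 min before ip zymosan. Peritoneal lavage with 3 mL cold PBS at 4 h. Exudate cells counted by light microscopy in a Burker chamber after trypan blue staining; % inhibition vs vehicle.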

Mus musculus [12] = assay: Antiinflammatory activity in zymosan-induced peritonitis CD1 mouse model assessed as suppression of LTB4 level at 1 mg/kg, ip administered 30 mins before challenge measured 4 hrs post zymosan challenge relative to control v
Mus musculus [13] = assay: Antiinflammatory activity in zymosan-induced peritonitis CD1 mouse model assessed as suppression of MPO activity at 1 mg/kg, ip administered 30 mins before challenge measured 4 hrs post zymosan challenge relative to control; assay type: functional; conditions: route intraperitoneal
Procedure, shortened: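 In male CD-1 mice (n = 5−11 per group), dose was given ip in 2% DMSO/saline 30 min before ip zymosan (2 mg/mL, 0.5 mL). Lavage 4 h later. Pelleted exudate cells disrupted; supernatant mixed with 0.167 mg/mL o-dianisidine and 0.0005% H2O2 in PBS, read kinetically by absorbance. U/mL from human neutrophil MPO calibration; % inhibition vs vehicle.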

[14] = target: T3, Prostaglandin E synthase (Homo sapiens); assay: Inhibition of mPGES1-mediated PGE2 formation in LPS-stimulated human monocytes preincubated for 15 mins before arachidonic acid substrate addition measured after 30 mins by UPLC-MS/MS analysis; assay type: cell-based
Procedure, shortened: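 Fresh human monocytes (adherence-isolated, >85% CD14+; 5 × 10⁶/well) primed with LPS 1 μg/mL for 24 h. Washed, 15 min preincubation, then 2.5 μM A23187 plus 20 μM arachidonic acid for 30 min. Eicosanoids extracted and measured by UPLC-MS/MS, normalized to PGB1 as relative intensities. Two to three independent experiments.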

Prostaglandin E synthase = target: T6, Prostaglandin E synthase (Homo sapiens, UniProt O14684); assay: Inhibition of mPGES1-mediated PGE2 production in microsomes of IL-1beta stimulated human A549 cells preincubated for 15 mins by RP-HPLC analysis; assay type: cell-based; procedure, shortened: as §1
T6 sequence (O14684 whole entry): T3 sequence (whole entry)

residual activity [10]: 25%
SMILES: COc1ccc2c(c1)c(CC(=O)O)c(C)n2C(=O)c1ccc(Cl)cc1

inhibition [14]: Active
IC50 (Prostaglandin E synthase; read-out: IC50): 0.02 µM
SMILES: Clc1ccccc1-c1nc2c3ccccc3c3ccccc3c2[nH]1

Further lines, the molecule ahead of its results:

SMILES: COc1cc(/C=C/C(=O)CC(=O)/C=C/c2cc(CCC(C)C)c(O)c(OC)c2)cc(CCC(C)C)c1O
Activity [1]: 64.3%
Stability [2]: Unstable
residual activity [3]: 75.7%
inhibition [4]: inactive
Activity [5]: 71.7%
IC50 [6]: 80.2 µM
IC50 [7]: 2.8 µM
inhibition [8]: inactive

SMILES: COc1cc(/C=C/C(=O)/C=C/c2cc(F)c(O)c(OC)c2)cc(F)c1O
residual activity [9]: 65.2%
IC50 (PBMC): > 50 µM
Activity [1]: 80.5%
Stability [2]: Unstable
residual activity [3]: 67.7%
IC50 (LNCaP): 25.1 µM
inhibition [4]: inactive
Activity [5]: 58.8%
IC50 [6]: 8.1 µM
IC50 [7]: 0.6 µM

SMILES: O=C1O[C@H]([C@@H](O)CO)C(O)=C1O
Activity [1]: 20.4%

SMILES: CC(C)c1ccc2c(c1)c(SC(C)(C)C)c(CC(C)(C)C(=O)O)n2Cc1ccc(Cl)cc1
inhibition in vivo at 1 mg/kg (Mus musculus [11]): 41%
inhibition in vivo at 1 mg/kg (Mus musculus [12]): 63%
inhibition in vivo at 1 mg/kg (Mus musculus [13]): 41%

SMILES: COc1cc(CCC(=O)CC(=O)CCc2cc(CCC(C)C)c(O)c(OC)c2)cc(CCC(C)C)c1O
residual activity [10]: 82.7%
IC50 (PBMC): > 50 µM
Activity [1]: 71.9%
Stability [2]: 87.4%
residual activity [3]: 76.4%
IC50 (LNCaP): > 50 µM
IC50 (Prostaglandin E synthase; a549): Not Active
IC50 [6]: 2.9 µM
IC50 [7]: 0.4 µM
inhibition [8]: inactive
